{"source": "ChEMBL document CHEMBL1240369", "about": "“Antiviral efficacy of the novel compound BIT225 against HIV-1 release from human macrophages” (Antimicrob Agents Chemother, 2010)", "key": {"[1]": {"tested_on": "PM1", "assay": "Inhibition of Vpu ion channel in 0.05 MOI HIV1 NL4-3 infected in PM1 cells assessed as viral inhibition measured at 10 uM after 7 days by […]", "settings": "Human immunodeficiency virus 1"}, "[2]": {"tested_on": "MDM", "assay": "Inhibition of Vpu ion channel in 0.05 MOI HIV1 Ba-L chronically infected in 10-14 days differentiated human MDM cells assessed as viral inhibition after 1 day relative to control", "assay_type": "cell-based", "settings": "Human immunodeficiency virus 1", "outline": "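Chronic infection model: MDM were incubated with HIV-1 Ba-L for 3 h and left 7 days unwashed, then washed three times and given a single 10 μM dose (DMSO control). Supernatants were sampled routinely for RT activity. In the washout arm, compound was removed and cells kept drug-free for an additional 20 days.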"}, "[3]": {"assay": "Selectivity index, ratio of TC50 for human MDM cells to EC50 for HIV1 5705.72 infected in human MDM cells", "assay_type": "toxicity, cell-based", "settings": "read-out: Selectivity Index"}, "[4]": {"tested_on": "MT2", "assay": "Inhibition of Vpu ion channel in 0.05 MOI HIV1 NL4-3 infected in MT2 cells assessed as viral inhibition measured at 10 uM after 7 days by […]", "settings": "Human immunodeficiency virus 1"}, "[5]": {"assay": "Selectivity index, ratio of TC50 for human MDM cells to EC50 for HIV1 Ba-L infected in human MDM cells", "assay_type": "toxicity, cell-based", "settings": "read-out: Selectivity Index", "outline": "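Day-14 adherence-derived MDM from seronegative donors were infected with HIV-1Ba-L for 3 h, PBS-washed thrice, and cultured in DMEM10+ with compound (10 to 0 μM; DMSO vehicle). EC50 came from nonlinear regression of day-7 supernatant RT activity as % virus control (n = 6, triplicates). TC50 came from day-7 MTT (A560, % DMSO control), range extended to 1,000 μM (n = 3). SI = TC50/EC50.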"}, "[6]": {"tested_on": "MDM", "assay": "Inhibition of Vpu ion channel in 0.001 to 0.01 MOI HIV1 Ba-L infected in 10 days differentiated human MDM cells assessed as viral inhibition by RT assay", "assay_type": "cell-based", "settings": "Human immunodeficiency virus 1", "outline": "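MDM differentiated for 7, 10 or 14 days were infected with HIV-1 Ba-L across a range of MOIs, washed three times with PBS and cultured 7 days with 10 μM compound or equal-volume DMSO. On day 7 postinfection, supernatant RT activity was measured (and infectivity on TZM-bl cells). Cell lysates went to real-time PCR for LTR-gag DNA, normalised to albumin copies.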"}, "[7]": {"tested_on": "PM1", "assay": "Inhibition of Vpu ion channel in 0.05 MOI HIV1 NL4-3 infected in PM1 cells assessed as viral inhibition measured after 7 days by […]", "settings": "Human immunodeficiency virus 1"}, "[8]": {"assay": "Inhibition of Vpu ion channel in HIV1 5705.72 in human MDM assessed as inhibition of vrius release", "set-up": "species or system Human immunodeficiency virus 1"}, "[9]": {"assay": "(§1) Inhibition of Vpu ion channel in HIV1 Ba-L in human MDM assessed as inhibition of vrius release", "set-up": "species or system Human immunodeficiency virus 1", "outline": "(§2)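 Day 14 MDM were infected with HIV-1 Ba-L for 3 h, washed three times and cultured with compound from 10 to 0 μM (0 μM containing matched DMSO). Day 7 supernatants were assayed for RT activity and converted to percent of virus control. EC50 came from nonlinear regression; n = 6 experiments, each in triplicate.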"}, "[10]": {"tested_on": "Human immunodeficiency virus 1", "assay": "as §1", "outline": "as §2"}, "[11]": {"tested_on": "MDM", "assay": "Inhibition of Vpu ion channel in 0.05 MOI HIV1 Ba-L acutely infected in 14 days differentiated human MDM cells assessed as reverse transcriptase activity after 21 days relative to control", "assay_type": "cell-based", "settings": "Human immunodeficiency virus 1", "outline": "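Day 14 MDM were acutely infected with HIV-1 Ba-L at MOI 0.05 for 3 h, washed three times with PBS, then cultured a further 7 days in DMEM10+ with 10 μM compound or equal DMSO. Virus release was measured as supernatant RT activity on day 21 of culture, relative to DMSO controls.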"}, "[12]": {"assay": "Inhibition of Vpu ion channel in HIV1 92UG029 in human MDM assessed as inhibition of vrius release", "set-up": "species or system Human immunodeficiency virus 1"}, "[13]": {"tested_on": "Human immunodeficiency virus 2", "assay": "Antiviral activity against 0.05 MOI HIV2 chronically infected in 7-14 days differentiated human MDM cells assessed as viral inhibition measured after 7 days", "assay_type": "functional, organism-based", "outline": "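Day 14 MDM from 3 seronegative donors were infected with HIV-2, or with HIV-1 Ba-L as a positive control, at MOI 0.05 for 7 days. Cells were then washed free of extracellular virus and cultured ± 10 μM compound for a further 7 days. Day 28 supernatants were assayed for RT activity by chemiluminescent ELISA, with recombinant RT as the standard.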"}, "[14]": {"assay": "Cytotoxicity against human TZM-bl cells assessed as cell viability up to 20 uM by MTT assay", "assay_type": "cell-based"}}, "note": "Active and inactive are the calls of the source. No cut-off for these calls is given here.", "data": [{"smiles": "Cn1cc(-c2cccc3cc(C(=O)NC(=N)N)ccc23)cn1", "values": [{"measurement": "inhibition", "setting": "[1]", "result": 21, "unit": "%"}, {"measurement": "inhibition", "setting": "[2]", "result": 60.7, "unit": "%"}, {"measurement": "selectivity ratio", "setting": "[3]", "result": 39.3}, {"measurement": "inhibition", "setting": "[4]", "result": 24, "unit": "%"}, {"measurement": "selectivity ratio", "setting": "[5]", "result": 126}, {"measurement": "inhibition", "setting": "[6]", "result": 82, "unit": "%"}, {"measurement": "inhibition", "setting": "[7]", "result": 93.1, "unit": "%"}, {"measurement": "EC50", "setting": "[8]", "result": 5.1, "unit": "µM"}, {"measurement": "EC50", "setting": "[9]", "result": 2.25, "unit": "µM"}, {"measurement": "Activity", "setting": "[10]", "result": "Dose-dependent effect"}, {"measurement": "Activity", "setting": "[11]", "result": "< 6", "unit": "U/ml"}, {"measurement": "EC50", "setting": "[12]", "result": 14.4, "unit": "µM"}, {"measurement": "Activity", "setting": "[13]", "result": "inactive"}, {"measurement": "Activity", "setting": "[14]", "result": "Non-toxic"}]}]}
